In article PMC5482095 (Molecular Medicine Reports, 2017):
Converted amounts (≈) assume the structure as drawn.

Assays:
BALB/c 3T3 cells = test: MTT cytotoxicity assay, 3T3 fibroblasts; type: cell-based, murine; conditions: for IC50: Mus musculus, BALB/c3T3, 240 h, read-out: IC50 3T3
mES-D3 cells = test: MTT cytotoxicity assay, embryonic stem cells; type: cell-based, murine; conditions: Mus musculus, Embryonic stem cell, 240 h, read-out: IC50 ES
[1] = tested on: mES-D3 cells and BALB/c-3T3 cells; test: Classification of embryotoxicity by the ECVAM prediction model; set-up: species or system murine; conditions: prediction model from mean IC50 3T3, IC50 ES and ID50
Method in brief: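 Class (non-, weak or strong embryotoxic) comes from the ECVAM linear discriminant prediction model using mean IC50 3T3, IC50 ES and ID50. ID50 setup: 1,000 mES cells per 20 µl hanging drop without LIF for 3 days, then suspension for 2 days, then 100 EBs/well on 0.1% gelatin for 5 days. Compound is present from day 0. On day 10, α/β-MHC expression is measured by RT-PCR against GAPDH, giving the 50%-suppression concentration (mean of three repeats).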

[2] = cited from earlier work
mice = conditions: cited from earlier work
[3] = tested on: mouse preimplantation embryos; conditions: in vivo; cited from earlier work
[4] = toxicological studies; cited from earlier work

Molecule | IC50 (BALB/c 3T3 cells) [µg/mL] | IC50 (mES-D3 cells) [µg/mL] | Classification of the embryotoxicity [1] | Classification of the embryotoxicity according to the PM (in words) [1] | Known in vivo embryotoxic potential [2] | Oral lethal dose (mice) | Influence on development of preimplantation embryos [3] | IC50 3T3 (BALB/c 3T3 cells; BALB/c 3T3 cells, 10 days of culture, MTT, mean ± standard error of the mean of three experiments) [µg/mL] | Toxicity in vivo [4]
O=c1[nH]cc(F)c(=O)[nH]1 [5-fluorouracil, reference compound] | 0.244 ± 0.051 (≈ 1.88 µM) | 0.08 ± 0.016 (≈ 0.615 µM) | Strong | strong embryotoxicity | strong embryotoxicity | – | – | – | –
CC(C)c1cc2c(c(O)c1O)[C@@]1(C(=O)O)CCCC(C)(C)[C@@H]1CC2 [Carnosic acid] | 26.3 ± 3.86 (≈ 79.1 µM) | 5.77 ± 1.3 (≈ 17.4 µM) | Weak | weak embryotoxicity | – | 7,100 mg/kg of body weight | – | – | –
CCCCCCCCOC(=O)c1ccccc1C(=O)OCCCCCCCC [Dioctyl phthalate, dioctyl phthalate] | 213 ± 28.2 (≈ 547 µM) | 124 ± 24.9 (≈ 316 µM) | Weak | weak embryotoxicity | – | – | – | – | –
C=CCc1ccc(O)c(OC)c1 [Eugenol, eugenol] | 9.44 ± 2.85 (≈ 57.5 µM) | 1.93 ± 0.329 (≈ 11.7 µM) | Strong | strong embryotoxicity | – | – | may induce a significantly increased rate of cell death and affect the development of embryo | – | –
CC1(C)S[C@@H]2[C@H](NC(=O)Cc3ccccc3)C(=O)N2[C@H]1C(=O)O [Penicillin G, penicillin G, reference compound] | 1160 ± 69.1 (≈ 3470 µM) | 1570 ± 152 (≈ 4690 µM) | None | non-embryotoxicity | – | – | – | – | –
procyanidin | – | – | None | non-embryotoxicity | – | – | – | 12.100 ± 1.828 | nontoxic and does not cause any detrimental effects in vivo
